UPR CHOP act – apoptotic UPR (CHOP) activation | CHO-CHOP luciferase reporter, luminescence; percent of tunicamycin response over DMSO baseline | AID 449763 | 330,000 compounds, 0.34% hits | activation, % at 10 µM;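 active means at 10 µM dose, activation of 40% or more, normalized to positive control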;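 further: 100% = tunicamycin at 10 µg/mL and 0% = DMSO alone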
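Assay system: CHO-CHOP cells, stable luciferase reporter of PERK-eIF2a-CHOP signalling / Buffer or medium: F12 plus 10% serum / Compound dosing: one dose, 10 µM in 0.5% DMSO / Times: 6 h compound treatment, 37 °C / Technique: luciferase luminescence / Read-out: % reporter activation, DMSO baseline versus tunicamycin full activation / Benchmarks: tunicamycin and DMSO controls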
UPR XBP1 act – activators of adaptive arm of unfolded protein response (XBP1); CHO-XBP1 luciferase reporter, IRE1-XBP1 UPR activation, luminescence; percent of tunicamycin response, DMSO as zero; activation, % at 20 µM; 330,000 compounds, 0.33% hits;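 active means versus positive control, 20 µM dose yields 30% or more activation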;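 further: 100% = tunicamycin at 10 µg/mL and 0% = DMSO only wells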
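Material: CHO-XBP1 cells stably carrying IRE1-XBP1-driven luciferase reporter | Medium: F12 with 10% serum | Compound dosing: 20 µM single concentration, DMSO 1% | Incubation: Overnight seeding at 37 °C, 6 h compound treatment at 37 °C | Detection: Steady-Glo luminescence read | Read-out basis: % activation of reporter signal versus tunicamycin and DMSO controls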
Apaf1 inhib – inhibitors of human Apaf-1 apoptosome; O14727; reconstituted apoptosome caspase-3 activity, DEVD-Rh110 fluorescence; 330,000 compounds, 0.71% hits; inhibition, % at 20 µM; active means inhibition of at least 40% at 20 µM;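 further: plate controls were DMSO wells for no effect and DEVD-CHO caspase inhibitor wells for full effect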
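System – cell-free apoptosome with Apaf-1, procaspase-3 and caspase-9 · Buffer or medium – pH 7.5 Hepes buffer with CHAPS, BSA, DTT · Also added – cytochrome c with DEVD-Rh110 · Times – 30 min compound preincubation, 50 min activation, room temperature · Technique – Rh110 fluorescence intensity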
Mdm2-MdmX inh – inhibitors of human Mdm2/MdmX interaction | AID 485346 | O15151+Q00987 | SaOS-2 split-luciferase Mdm2/MdmX complementation, luminescence | 330,000 compounds, 3% hits | inhibition, % at 8 µM;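 active means inhibition of at least 50% at 8 µM in the primary screen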
Target sequence (O15151 whole entry, looked up): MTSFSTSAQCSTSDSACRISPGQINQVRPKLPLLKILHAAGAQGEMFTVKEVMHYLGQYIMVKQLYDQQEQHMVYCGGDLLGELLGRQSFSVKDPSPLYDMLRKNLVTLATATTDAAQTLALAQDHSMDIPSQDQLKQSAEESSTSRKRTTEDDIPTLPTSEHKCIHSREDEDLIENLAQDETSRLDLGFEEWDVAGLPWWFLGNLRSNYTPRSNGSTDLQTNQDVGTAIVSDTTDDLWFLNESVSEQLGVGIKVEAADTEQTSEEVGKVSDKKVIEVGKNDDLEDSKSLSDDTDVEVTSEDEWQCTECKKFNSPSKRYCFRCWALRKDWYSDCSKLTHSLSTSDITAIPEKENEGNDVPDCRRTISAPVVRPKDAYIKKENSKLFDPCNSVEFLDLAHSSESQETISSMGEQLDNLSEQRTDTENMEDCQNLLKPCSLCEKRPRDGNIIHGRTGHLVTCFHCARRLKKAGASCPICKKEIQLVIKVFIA
Target sequence (Q00987 whole entry, looked up): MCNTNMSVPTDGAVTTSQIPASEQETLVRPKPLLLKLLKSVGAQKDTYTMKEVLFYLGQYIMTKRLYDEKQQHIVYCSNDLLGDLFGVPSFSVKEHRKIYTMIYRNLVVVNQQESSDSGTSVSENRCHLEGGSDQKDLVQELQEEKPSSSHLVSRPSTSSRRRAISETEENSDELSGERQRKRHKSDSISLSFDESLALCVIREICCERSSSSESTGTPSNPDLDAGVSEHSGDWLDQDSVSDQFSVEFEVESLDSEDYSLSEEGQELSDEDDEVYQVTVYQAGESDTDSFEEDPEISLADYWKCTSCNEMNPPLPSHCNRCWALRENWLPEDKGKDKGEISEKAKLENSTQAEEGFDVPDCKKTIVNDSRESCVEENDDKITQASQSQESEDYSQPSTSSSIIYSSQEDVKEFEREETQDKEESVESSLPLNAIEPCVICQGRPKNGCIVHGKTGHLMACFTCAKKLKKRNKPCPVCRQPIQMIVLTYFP
UBC13 polyUb – human UBC13 polyubiquitination inhibition; P61088; UBC13 polyubiquitin chain formation, TR-FRET; inhibition, % at 20 µM; 330,000 compounds, 0.47% hits; AID 485273; in the data active means inhibition above about 45%, passing the limit was not always enough
Mdm2-MdmX conf – confirmation of human Mdm2/MdmX interaction inhibitors. shares compounds with Mdm2-MdmX inh. Mdm2-MdmX binding, luminescent assay. inhibition, % at 8 µM. 10,000 compounds, 55% hits. AID 489028; in the data active means inhibition above about 40%
FLuc counter – full-length luciferase inhibition in Mdm2/MdmX counter-screen; shares compounds with Mdm2-MdmX inh; SaOS-2 full-length luciferase counterscreen, luminescence; inhibition, % at 8 µM; 6,200 compounds, 77% hits;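 active means mean inhibition at 8 µM reaching about 37%, which flags the compound as non-specific, limit read from the data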;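 further: p53-null SaOS-2 cells with luciferase driven by a doxycycline-inducible promoter; compound on cells about two nights before reading with doxycycline added after day one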
The depositor's hits bear a star; / = no result shown. Only some compounds are listed: those with a hit (about 4.1% of all), similar ones and a draw of the others.

SMILES	UPR CHOP act	UPR XBP1 act	Apaf1 inhib	Mdm2-MdmX inh	UBC13 polyUb	Mdm2-MdmX conf	FLuc counter
O=C(Nc1ccc(Cl)c(Cl)c1)Nc1cc(S(=O)(=O)N2CCOCC2)ccc1N1CCCC1	-2	-4	25	53*	-8	12	/
Cc1nn(-c2ccccc2)c(N2CCCC2)c1/C=N/NC(=O)c1cc(-c2ccccn2)nc2ccccc12	-1	1	9	63*	-1	15	/
CCOc1ccc(C(C(=O)NCC2CCCO2)N(Cc2cccs2)C(=O)c2snc(C(N)=O)c2N)cc1 (stereo unspecified)	2	-2	9	50*	10	51*	78*
O=C(Nc1ccccc1C(=O)Nc1nnc(C(F)(F)F)s1)c1ccccc1Cl	7	-1	1	95*	-1	94*	22
Cc1ccc(C(=O)CC(=O)c2ccccc2)cc1	7	0	8	-6	5	/	/
Cc1ccc(/C=C2/Sc3ccc(C(=O)NCCN4CCOCC4)cc3NC2=O)cc1	3	6	17	28	6	/	/
CC(C)C(NC(=S)Nc1ccccc1)C(=O)O (stereo unspecified)	2	-1	-2	-43	2	/	/
CCOC(=O)c1c(NC(=O)N/N=C/c2ccc(O)c(OC)c2)sc(C(C)=O)c1C	4	11	-63	68*	-12	24	/
O=C(NC1CC1)c1sc2cc(Cl)ccc2c1Cl	1	0	11	-43	-1	/	/
CCN(CC)c1ccc(S(=O)(=O)N2CCOCC2)cc1NC(=O)c1cc(=O)c2ccccc2o1	0	9	20	51*	6	23	/
CC(=O)c1sc(NC(=O)c2ccccc2)nc1-c1ccccc1	4	1	8	-168	6	/	/
CN(C)CCCN(C(=O)c1ccc2c(c1)CCCC2)c1nc2cc3c(cc2s1)OCO3	2	1	20	64*	37	49*	56*
COc1ccc(C)cc1S(=O)(=O)N1CCOCC1	-1	-6	2	-27	8	/	/
C=CCc1cccc(/C=N/NC(=O)CNc2ccccc2OC)c1O	0	1	24	69*	-2	55*	28
COc1ccccc1NC(=O)NC1(C(=O)N2CCC(C)CC2)CCCCC1	0	-6	2	6	5	/	/
O=C(O)CC(NC(=O)C1c2ccccc2Oc2ccccc21)c1ccc(OC2CCCC2)cc1 (stereo unspecified)	-1	-3	-2	9	-5	/	/
Cc1ccc(S(=O)(=O)c2nc(S(C)(=O)=O)sc2N2CCC(C)CC2)cc1	1	-7	12	53*	4	7	/
CN(CC(=O)N1CCN(Cc2ccccc2)CC1)C(=O)Cc1cccc2ccccc12	0	-3	5	10	-10	/	/
C=CC[C@H](CC(=O)NCCO)C(=O)NC[C@@H](OC(=O)[C@@H](CC=C)Cc1ccc(F)cc1)c1ccccc1	0	0	9	26	12	/	/
COc1ccc(CN2CCN(CC(O)Cn3c4ccccc4c4ccccc43)CC2)cc1 (stereo unspecified)	-1	4	17	66*	24	35	79*
COc1ccc(N2C(=O)[C@H]3[C@@H](C2=O)C2c4ccccc4C=NN2[C@H]3C(=O)C(C)(C)C)cc1 (stereo partly specified)	-1	0	-8	-12	-1	/	/
O=C(Nc1ccc(N2CCOCC2)cc1)c1cnccn1	-8	-12	0	54*	-1	32	/
Cc1ccc2cccc(Oc3cnccn3)c2n1	-1	-2	-2	6	8	/	/
CC(=O)C(Cc1ccccc1)NC(=O)CCl (stereo unspecified)	0	0	1	39	-2	/	/
COC(=O)c1c(NC(=O)COC(=O)[C@@H](NS(=O)(=O)c2cccc(Cl)c2)C(C)C)sc2c1CCC2	3	1	18	3	-11	/	/
SMILES	UPR CHOP act	UPR XBP1 act	Apaf1 inhib	Mdm2-MdmX inh	UBC13 polyUb	Mdm2-MdmX conf	FLuc counter
O=C(COc1ccc(C(=O)Nc2ccc(Cl)cc2)cc1)NCc1ccccc1	0	-1	5	62*	-3	24	/
O=C(NC(CC1CCCCC1)C(=O)O)c1ccccc1 (stereo unspecified)	0	-2	3	-1	-4	/	/
O=C(Nc1nc2ccccc2n1CCN1CCOCC1)c1cn(-c2ccccc2)nc1-c1ccccc1	-2	-1	30	51*	-7	22	/
NS(=O)(=O)c1ccc(CCNC(=O)c2ccc(NC3=NC4CS(=O)(=O)CC4S3)cc2)cc1 (stereo unspecified)	2	-1	-5	-6	4	/	/
COC(=O)Cc1sc(-c2ccccn2)nc1-c1ccccc1	0	3	-4	-14	6	/	/
Cc1ccc(S(=O)(=O)NCC(=O)NCC(=O)N(C)Cc2ccc3ccccc3c2)cc1C	-1	-2	23	2	1	/	/
Cc1ccc(NC(=O)C2CCN(S(=O)(=O)c3ccc4c(c3)NC(=O)C(C)S4)CC2)cc1Cl (stereo unspecified)	4	0	19	61*	-8	9	/
CCn1c(=O)c2cc(C(=O)NCCC(C)C)sc2c2ccccc21	3	13	17	47	14	/	/
COC(=O)N/N=C\c1c(C)nn(-c2ccccc2)c1Cl	4	4	-2	-26	10	/	/
O=S(=O)(Nc1nc2ccccc2s1)c1ccc(Cl)nc1	0	-3	-20	-22	-6	/	/
COc1ccc(-c2ccc(C(C)=O)cc2)cc1[C@H]1[C@H]2C=CC[C@@H](C)[C@@H]2C(=O)N1Cc1ccccc1	1	3	22	58*	-2	11	/
Cc1ccc(NC(=O)c2cc(S(=O)(=O)N3CCc4ccccc43)cn2C)cc1C	1	-4	14	55*	-11	22	/
O=C1CCCN1c1ccc(S(=O)(=O)Nc2ccc3c(c2)OCCO3)cc1	0	0	-13	68*	-5	69*	61*
COc1cc2c(cc1OC)CN(C(=O)/C=C/c1ccccc1[N+](=O)[O-])CC2	1	-1	-1	61*	0	53*	86*
Nc1nc(N)nc(-c2cc(O)ccc2O)n1	1	-1	-2	88*	12	95*	55*
CC(C)(C)C1=C(C#N)C(c2cc3c(cc2Br)OCO3)C(C#N)=C(N)O1 (stereo unspecified)	-4	-1	24	6	10	/	/
COc1ccccc1/C=N/Nc1cc(C)nc(N2CCOCC2)n1	3	-2	-1	-7	2	/	/

Screening results as filed in PubChem BioAssay.
